What was measured:
[1] = target: Cyclin-dependent kinase 13 (Homo sapiens) (UniProt Q14004); experiment: Inhibition of human recombinant CHED at 40 nM related to control ULK1
[2] = target: Tyrosine-protein kinase CSK (Homo sapiens) (UniProt P41240); experiment: Inhibition of human recombinant CSK at 40 nM related to control ULK1
[3] = target: Calcium/calmodulin-dependent protein kinase type 1B (Homo sapiens) (UniProt Q6P2M8); experiment: Inhibition of human recombinant CaMK1b at 40 nM related to control ULK1
Calcium/calmodulin-dependent protein kinase type 1B (Homo sapiens), sequence (Q6P2M8 whole entry): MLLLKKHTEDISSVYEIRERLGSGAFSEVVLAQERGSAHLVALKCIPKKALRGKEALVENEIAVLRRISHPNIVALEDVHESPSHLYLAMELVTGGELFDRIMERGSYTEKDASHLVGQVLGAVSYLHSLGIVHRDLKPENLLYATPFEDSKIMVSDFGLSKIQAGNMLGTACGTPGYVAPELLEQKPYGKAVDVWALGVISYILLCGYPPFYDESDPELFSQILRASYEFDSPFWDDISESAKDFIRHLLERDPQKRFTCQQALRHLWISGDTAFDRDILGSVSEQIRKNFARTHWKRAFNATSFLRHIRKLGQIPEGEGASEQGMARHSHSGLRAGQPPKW

[4] = target: T1, G protein-coupled receptor kinase 3 (Homo sapiens) (UniProt P35626); experiment: Inhibition of human recombinant BARK2 at 40 nM related to control ULK1
T1 sequence (whole entry): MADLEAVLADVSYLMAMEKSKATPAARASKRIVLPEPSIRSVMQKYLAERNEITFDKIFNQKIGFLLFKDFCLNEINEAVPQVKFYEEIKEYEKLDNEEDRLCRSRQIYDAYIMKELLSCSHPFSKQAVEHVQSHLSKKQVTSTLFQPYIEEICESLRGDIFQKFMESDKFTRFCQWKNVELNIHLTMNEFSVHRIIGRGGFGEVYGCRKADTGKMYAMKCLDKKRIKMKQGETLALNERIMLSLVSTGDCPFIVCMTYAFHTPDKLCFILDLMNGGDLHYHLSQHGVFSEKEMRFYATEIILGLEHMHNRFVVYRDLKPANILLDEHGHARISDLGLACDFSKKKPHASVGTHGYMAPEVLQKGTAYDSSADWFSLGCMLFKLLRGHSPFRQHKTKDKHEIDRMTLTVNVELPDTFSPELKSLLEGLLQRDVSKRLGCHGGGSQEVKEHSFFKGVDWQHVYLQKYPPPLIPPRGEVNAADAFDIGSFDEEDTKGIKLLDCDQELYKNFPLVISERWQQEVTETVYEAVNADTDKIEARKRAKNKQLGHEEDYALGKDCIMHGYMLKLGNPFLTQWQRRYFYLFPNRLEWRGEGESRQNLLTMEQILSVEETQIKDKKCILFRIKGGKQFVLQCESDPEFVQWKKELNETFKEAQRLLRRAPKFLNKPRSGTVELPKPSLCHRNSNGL
Procedure, shortened: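 Radiometric activity assays in a panel of 327 human recombinant kinases, each run in duplicate at one inhibitor concentration. Activity remaining is expressed as percent of vehicle control, and percent inhibition is calculated as 100% minus percent activity remaining.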

[5] = target: T2, Serine/threonine-protein kinase ULK3 (Homo sapiens) (UniProt Q6PHR2); experiment: Inhibition of human recombinant ULK3 at 40 nM in presence of ATP by radiometric assay relative to control
T2 sequence (whole entry): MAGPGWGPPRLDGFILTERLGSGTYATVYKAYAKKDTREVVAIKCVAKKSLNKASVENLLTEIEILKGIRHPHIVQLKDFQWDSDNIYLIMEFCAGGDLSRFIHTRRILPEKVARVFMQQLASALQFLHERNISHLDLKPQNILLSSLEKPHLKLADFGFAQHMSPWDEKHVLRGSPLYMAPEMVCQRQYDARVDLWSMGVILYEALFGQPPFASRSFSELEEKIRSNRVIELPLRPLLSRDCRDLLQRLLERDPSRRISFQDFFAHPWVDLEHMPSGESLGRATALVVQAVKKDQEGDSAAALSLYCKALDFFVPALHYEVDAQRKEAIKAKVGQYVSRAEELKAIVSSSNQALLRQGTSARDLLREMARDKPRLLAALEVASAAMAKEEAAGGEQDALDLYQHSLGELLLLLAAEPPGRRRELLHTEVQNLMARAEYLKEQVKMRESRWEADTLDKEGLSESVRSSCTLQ

[6] = target: Serine/threonine-protein kinase SBK1 (Homo sapiens) (UniProt Q52WX2); experiment: Inhibition of human recombinant SBK1 at 40 nM in presence of ATP by radiometric assay relative to control
Serine/threonine-protein kinase SBK1 (Homo sapiens), sequence (Q52WX2 whole entry): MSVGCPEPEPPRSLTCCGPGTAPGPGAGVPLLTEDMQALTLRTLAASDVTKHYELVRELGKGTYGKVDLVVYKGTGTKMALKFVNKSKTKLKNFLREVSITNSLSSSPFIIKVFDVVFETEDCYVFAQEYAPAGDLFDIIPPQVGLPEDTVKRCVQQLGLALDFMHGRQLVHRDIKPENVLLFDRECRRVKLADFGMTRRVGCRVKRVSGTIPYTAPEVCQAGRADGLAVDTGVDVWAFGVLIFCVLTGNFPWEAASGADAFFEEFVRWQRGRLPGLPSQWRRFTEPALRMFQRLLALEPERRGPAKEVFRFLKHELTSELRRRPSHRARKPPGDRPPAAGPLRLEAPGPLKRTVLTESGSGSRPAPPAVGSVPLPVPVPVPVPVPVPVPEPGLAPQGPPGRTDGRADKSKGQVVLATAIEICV

[7] = target: T3, Ephrin type-A receptor 3 (Homo sapiens) (UniProt P29320); experiment: Inhibition of human recombinant EphA3 at 15 nM related to control ULK1
T3 sequence (whole entry): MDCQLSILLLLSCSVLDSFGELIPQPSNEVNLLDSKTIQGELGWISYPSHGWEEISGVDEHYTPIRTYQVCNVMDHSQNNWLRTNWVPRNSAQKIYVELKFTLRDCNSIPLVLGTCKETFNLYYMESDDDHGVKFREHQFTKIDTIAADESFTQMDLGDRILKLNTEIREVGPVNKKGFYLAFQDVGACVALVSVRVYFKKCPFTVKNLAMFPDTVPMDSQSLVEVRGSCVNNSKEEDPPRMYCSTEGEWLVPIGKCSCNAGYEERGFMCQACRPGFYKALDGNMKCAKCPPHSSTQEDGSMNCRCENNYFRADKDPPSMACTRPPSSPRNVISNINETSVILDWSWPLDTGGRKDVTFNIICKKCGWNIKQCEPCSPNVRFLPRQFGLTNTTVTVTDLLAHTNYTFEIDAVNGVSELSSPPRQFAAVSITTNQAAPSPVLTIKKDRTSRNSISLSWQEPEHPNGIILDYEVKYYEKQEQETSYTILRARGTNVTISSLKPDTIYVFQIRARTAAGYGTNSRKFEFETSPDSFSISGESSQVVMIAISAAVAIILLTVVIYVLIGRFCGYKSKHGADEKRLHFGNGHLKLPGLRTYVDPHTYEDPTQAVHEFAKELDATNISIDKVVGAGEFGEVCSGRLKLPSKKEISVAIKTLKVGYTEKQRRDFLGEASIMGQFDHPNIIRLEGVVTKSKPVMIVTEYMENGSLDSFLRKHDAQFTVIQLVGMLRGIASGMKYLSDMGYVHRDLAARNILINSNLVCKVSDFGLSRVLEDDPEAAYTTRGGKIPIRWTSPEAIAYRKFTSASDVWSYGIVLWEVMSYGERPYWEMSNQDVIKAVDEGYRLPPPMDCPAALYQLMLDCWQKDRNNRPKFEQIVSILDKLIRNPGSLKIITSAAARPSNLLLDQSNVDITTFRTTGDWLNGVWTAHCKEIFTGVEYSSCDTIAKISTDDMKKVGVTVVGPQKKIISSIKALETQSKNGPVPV

[8] = target: Interferon-induced, double-stranded RNA-activated protein kinase (Homo sapiens) (UniProt P19525); experiment: Inhibition of human recombinant PKR at 15 nM in presence of ATP by radiometric assay relative to control
Interferon-induced, double-stranded RNA-activated protein kinase (Homo sapiens), sequence (P19525 whole entry): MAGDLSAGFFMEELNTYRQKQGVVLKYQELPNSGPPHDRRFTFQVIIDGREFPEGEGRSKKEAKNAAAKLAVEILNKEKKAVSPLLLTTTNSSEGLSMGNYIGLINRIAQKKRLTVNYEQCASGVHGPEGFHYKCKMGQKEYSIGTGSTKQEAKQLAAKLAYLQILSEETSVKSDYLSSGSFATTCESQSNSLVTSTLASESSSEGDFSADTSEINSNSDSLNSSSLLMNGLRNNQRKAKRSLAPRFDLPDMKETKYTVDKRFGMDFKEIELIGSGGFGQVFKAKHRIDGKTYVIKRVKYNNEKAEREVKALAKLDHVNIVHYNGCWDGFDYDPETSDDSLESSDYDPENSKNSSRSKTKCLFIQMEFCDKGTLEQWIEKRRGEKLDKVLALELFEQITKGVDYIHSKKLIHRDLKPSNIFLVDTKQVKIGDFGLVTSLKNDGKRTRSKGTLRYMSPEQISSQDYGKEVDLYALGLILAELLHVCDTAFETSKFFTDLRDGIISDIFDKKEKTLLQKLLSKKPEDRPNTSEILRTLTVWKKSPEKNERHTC

[9] = target: Tyrosine-protein kinase Lck (Homo sapiens) (UniProt P06239); experiment: Inhibition of human recombinant LCK at 15 nM in presence of ATP by radiometric assay relative to control
Tyrosine-protein kinase Lck (Homo sapiens), sequence (P06239 2-509 limits assumed): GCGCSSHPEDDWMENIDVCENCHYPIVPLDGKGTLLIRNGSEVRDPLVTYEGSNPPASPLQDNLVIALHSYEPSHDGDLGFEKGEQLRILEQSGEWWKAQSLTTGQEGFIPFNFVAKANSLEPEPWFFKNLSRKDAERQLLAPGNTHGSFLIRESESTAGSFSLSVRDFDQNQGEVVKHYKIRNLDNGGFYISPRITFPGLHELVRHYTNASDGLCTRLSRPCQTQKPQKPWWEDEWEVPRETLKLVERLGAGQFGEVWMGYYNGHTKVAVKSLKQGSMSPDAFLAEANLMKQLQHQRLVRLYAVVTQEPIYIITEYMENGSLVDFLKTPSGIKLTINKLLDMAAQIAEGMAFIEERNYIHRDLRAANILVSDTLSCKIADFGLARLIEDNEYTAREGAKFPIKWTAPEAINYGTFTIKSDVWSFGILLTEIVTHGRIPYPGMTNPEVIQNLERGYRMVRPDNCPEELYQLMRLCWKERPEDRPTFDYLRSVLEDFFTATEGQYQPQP

[10] = target: Tyrosine-protein kinase JAK1 (Homo sapiens) (UniProt P23458); experiment: Inhibition of human recombinant JAK1 at 500 nM related to control ULK1
Tyrosine-protein kinase JAK1 (Homo sapiens), sequence (P23458 whole entry): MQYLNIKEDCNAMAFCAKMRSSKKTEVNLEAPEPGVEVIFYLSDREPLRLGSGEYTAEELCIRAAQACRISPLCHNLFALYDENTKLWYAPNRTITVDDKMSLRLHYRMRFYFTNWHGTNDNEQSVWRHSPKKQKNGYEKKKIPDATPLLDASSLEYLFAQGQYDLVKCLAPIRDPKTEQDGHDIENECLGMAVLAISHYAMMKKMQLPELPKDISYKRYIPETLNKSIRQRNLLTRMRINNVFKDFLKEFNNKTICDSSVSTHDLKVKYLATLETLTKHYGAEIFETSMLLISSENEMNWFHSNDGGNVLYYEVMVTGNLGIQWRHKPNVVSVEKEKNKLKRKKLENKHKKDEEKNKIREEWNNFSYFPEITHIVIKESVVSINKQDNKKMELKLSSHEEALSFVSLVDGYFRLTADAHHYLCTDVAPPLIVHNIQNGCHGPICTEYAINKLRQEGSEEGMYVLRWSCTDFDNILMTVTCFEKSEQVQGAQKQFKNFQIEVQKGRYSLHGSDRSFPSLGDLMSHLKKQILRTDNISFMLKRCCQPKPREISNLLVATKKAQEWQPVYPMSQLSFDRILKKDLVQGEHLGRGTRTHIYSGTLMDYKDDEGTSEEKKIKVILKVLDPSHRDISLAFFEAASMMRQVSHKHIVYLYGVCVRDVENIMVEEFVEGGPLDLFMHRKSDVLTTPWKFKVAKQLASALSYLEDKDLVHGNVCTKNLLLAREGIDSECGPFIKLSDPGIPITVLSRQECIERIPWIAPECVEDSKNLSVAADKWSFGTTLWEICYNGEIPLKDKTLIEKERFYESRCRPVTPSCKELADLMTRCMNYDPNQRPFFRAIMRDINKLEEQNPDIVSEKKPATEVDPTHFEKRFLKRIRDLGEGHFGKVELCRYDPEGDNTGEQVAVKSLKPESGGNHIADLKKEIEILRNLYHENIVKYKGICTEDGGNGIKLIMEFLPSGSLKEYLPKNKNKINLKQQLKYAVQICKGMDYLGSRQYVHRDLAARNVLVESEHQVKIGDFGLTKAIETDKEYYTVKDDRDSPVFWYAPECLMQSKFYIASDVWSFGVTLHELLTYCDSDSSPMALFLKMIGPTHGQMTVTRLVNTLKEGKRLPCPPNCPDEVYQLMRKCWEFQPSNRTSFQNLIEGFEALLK

[11] = target: Serine/threonine-protein kinase PLK2 (Homo sapiens) (UniProt Q9NYY3); experiment: Inhibition of human recombinant PLK2 at 500 nM related to control ULK1
Serine/threonine-protein kinase PLK2 (Homo sapiens), sequence (Q9NYY3 whole entry, looked up, canonical isoform): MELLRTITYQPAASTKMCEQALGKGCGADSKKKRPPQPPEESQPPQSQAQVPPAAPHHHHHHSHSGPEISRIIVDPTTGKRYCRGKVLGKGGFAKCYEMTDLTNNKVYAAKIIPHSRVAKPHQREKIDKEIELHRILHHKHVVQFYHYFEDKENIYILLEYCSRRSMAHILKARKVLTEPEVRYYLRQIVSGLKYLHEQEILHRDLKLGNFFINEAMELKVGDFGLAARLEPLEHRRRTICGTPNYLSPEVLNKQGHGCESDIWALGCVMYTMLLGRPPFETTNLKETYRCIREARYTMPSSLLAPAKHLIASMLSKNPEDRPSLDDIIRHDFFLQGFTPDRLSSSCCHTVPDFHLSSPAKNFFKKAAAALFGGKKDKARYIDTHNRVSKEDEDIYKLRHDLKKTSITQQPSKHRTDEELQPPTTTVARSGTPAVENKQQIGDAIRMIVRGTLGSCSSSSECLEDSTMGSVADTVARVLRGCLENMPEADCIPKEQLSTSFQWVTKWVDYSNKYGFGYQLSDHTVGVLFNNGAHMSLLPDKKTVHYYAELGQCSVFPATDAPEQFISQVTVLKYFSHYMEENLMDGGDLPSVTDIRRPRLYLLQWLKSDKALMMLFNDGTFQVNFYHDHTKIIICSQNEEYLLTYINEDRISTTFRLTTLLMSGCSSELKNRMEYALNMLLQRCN

[12] = target: Casein kinase I isoform gamma-1 (Homo sapiens) (UniProt Q9HCP0); experiment: Inhibition of human recombinant CK1g1 at 500 nM in presence of ATP by radiometric assay relative to control
Casein kinase I isoform gamma-1 (Homo sapiens), sequence (Q9HCP0 whole entry, looked up, canonical isoform): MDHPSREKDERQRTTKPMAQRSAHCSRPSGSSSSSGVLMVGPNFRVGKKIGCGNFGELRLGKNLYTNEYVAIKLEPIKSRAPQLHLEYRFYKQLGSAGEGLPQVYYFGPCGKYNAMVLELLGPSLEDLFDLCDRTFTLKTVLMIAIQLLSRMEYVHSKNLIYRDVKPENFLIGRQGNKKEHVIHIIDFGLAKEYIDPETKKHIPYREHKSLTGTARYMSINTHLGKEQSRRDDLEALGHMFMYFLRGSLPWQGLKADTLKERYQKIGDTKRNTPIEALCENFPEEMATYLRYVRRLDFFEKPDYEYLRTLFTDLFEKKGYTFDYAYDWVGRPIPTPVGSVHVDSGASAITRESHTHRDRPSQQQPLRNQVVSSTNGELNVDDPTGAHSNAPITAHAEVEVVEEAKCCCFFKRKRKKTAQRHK

Tyrosine-protein kinase CSK (Homo sapiens), sequence (P41240 2-450 limits assumed): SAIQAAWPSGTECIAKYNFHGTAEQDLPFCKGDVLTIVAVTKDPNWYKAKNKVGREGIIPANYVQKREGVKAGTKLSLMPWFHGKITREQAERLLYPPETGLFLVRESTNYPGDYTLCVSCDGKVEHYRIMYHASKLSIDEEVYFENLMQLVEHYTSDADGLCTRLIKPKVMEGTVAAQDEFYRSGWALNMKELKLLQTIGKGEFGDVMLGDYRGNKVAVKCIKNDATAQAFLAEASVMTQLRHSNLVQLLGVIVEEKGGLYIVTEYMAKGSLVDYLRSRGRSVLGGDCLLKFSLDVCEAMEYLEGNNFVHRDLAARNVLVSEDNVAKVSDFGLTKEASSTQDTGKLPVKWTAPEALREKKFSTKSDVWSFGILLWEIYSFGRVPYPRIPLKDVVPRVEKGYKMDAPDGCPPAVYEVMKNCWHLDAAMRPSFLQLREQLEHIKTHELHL

SMILES: O=C(N[C@@H](C1CC1)C(F)(F)F)c1cc(-c2cnn3cc(-c4ccc(F)cc4)cnc23)cs1
- fold change (FC) [1]: 0.05
- fold change (FC) [2]: 0
- fold change (FC) [3]: 0
- fold change (FC) [4]: 0.1
- inhibition [5]: 5%
- inhibition [6]: 0%

SMILES: CC(C)[C@H](NC(=O)c1cc(-c2cnn3cc(-c4ccc(OCCN5CCCCC5)cc4)cnc23)cs1)C(F)(F)F
- fold change (FC) [7]: 0.03
- inhibition [8]: 2%
- inhibition [9]: 11%

SMILES: CNC(=O)c1ccccc1Oc1nc(Nc2cc(OC)c(OC)c(OC)c2)ncc1Br
- fold change (FC) [10]: 0.53
- fold change (FC) [11]: 0.05
- inhibition [12]: 0%

Source: ChEMBL document CHEMBL5653631, “A Potent and Selective ULK1 Inhibitor Suppresses Autophagy and Sensitizes Cancer Cells to Nutrient Stress” (iScience, 2018)
